Data: ChEMBL document CHEMBL2086304, “Synthesis and in vitro antimycobacterial and isocitrate lyase inhibition properties of novel 2-methoxy-2'-hydroxybenzanilides, their thioxo analogues and benzoxazoles” (Eur J Med Chem, 2012)
≈ marks a conversion by molar mass, not a printed value.

Experiments:
Mycobacterium avium [1] = test: Antimycobacterial activity against isoniazid resistance Mycobacterium avium 330/88 after 14 days by micromethod; type: functional; conditions: 330/88, 336 h
Outline: (§1)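 Inocula: M. tuberculosis My 331/88 at 10^-3 dilution, M. avium My 330/88 at 10^-5, M. kansasii My 235/80 and clinical isolate 6509/96 at 10^-4. Compounds added in DMSO at 1000 down to 0.5 (twofold series). Read at 14 and 21 days, plus 7 days for M. kansasii. MIC taken as lowest concentration inhibiting growth.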

[2] = test system: Mycobacterium tuberculosis; test: Antimycobacterial activity against Mycobacterium tuberculosis 331/88 after 14 days by micromethod; type: functional; conditions: 331/88, 336 h; outline: as §1
[3] = Selectivity index, ratio of IC50 for human HepG2 cells to MIC for Mycobacterium tuberculosis 331/88 after 14 days; type: functional
Outline: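 Cytotoxicity in Hep G2 cells (passage 12), 10,000 cells/well, in MEM with 10% FBS, 1% glutamine and 1% nonessential amino acids. Cells preincubated 24 h, 37 °C, 5% CO2. Compounds in DMSO at eight concentrations in quadruplicate, 24 h. MTS-type reagent added for 1.5 h, A490 read, IC50 taken at 50% viability. SI = this IC50 over the 14-day M. tuberculosis MIC.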

Mycobacterium kansasii [4] = test: Antimycobacterial activity against isoniazid resistance Mycobacterium kansasii 225/80 after 21 days by micromethod; type: functional; conditions: 225/80, 504 h
Mycobacterium kansasii [5] = test: Antimycobacterial activity against isoniazid resistance Mycobacterium kansasii 225/80 after 14 days by micromethod; type: functional; conditions: 225/80, 336 h
[6] = target: T1, Isocitrate lyase (Mycobacterium tuberculosis) (UniProt P9WKK7); test: Inhibition of Mycobacterium tuberculosis H37Rv isocitrate lyase expressed in Escherichia coli HB101 at 10 umol/L
T1 sequence (whole entry): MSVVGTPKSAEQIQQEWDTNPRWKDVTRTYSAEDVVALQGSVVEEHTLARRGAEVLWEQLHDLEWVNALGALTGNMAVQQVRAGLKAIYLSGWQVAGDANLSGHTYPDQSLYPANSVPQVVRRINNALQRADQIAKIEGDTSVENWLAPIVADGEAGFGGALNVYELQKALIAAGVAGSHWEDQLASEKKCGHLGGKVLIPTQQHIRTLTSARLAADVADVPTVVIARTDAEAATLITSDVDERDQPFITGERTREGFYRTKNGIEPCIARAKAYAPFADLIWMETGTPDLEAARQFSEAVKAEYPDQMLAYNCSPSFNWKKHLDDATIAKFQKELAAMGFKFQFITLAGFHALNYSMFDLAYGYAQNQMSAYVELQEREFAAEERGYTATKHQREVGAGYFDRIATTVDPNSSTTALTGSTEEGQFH
Outline: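 Isocitrate lyase assayed per Dixon–Kornberg in 96-well format. Buffer: 50 mmol/L KH2PO4, 4 mmol/L MgCl2, 4 mmol/L phenylhydrazine, 12 mmol/L cysteine, pH 7.0. Glyoxylate phenylhydrazone read at 324 nm. Compounds added in DMSO, with DMSO-alone inhibition subtracted.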

Mycobacterium kansasii [7] = test: Antimycobacterial activity against isoniazid resistance Mycobacterium kansasii 225/80 after 7 days by micromethod; type: functional; conditions: 225/80, 168 h
[8] = test system: Mycobacterium tuberculosis; test: Antimycobacterial activity against Mycobacterium tuberculosis 331/88 after 21 days by micromethod; type: functional; conditions: 331/88, 504 h; outline: as §1
HepG2 = test: Cytotoxicity against human HepG2 cells after 24 hrs by CellTiter-96 cell viability assay; type: functional, cell-based; conditions: HepG2, 24 h
Outline: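 Hep G2 human hepatic cells (passage 12), 10,000 per well, grown 24 h at 37 °C, 5% CO2 in MEM with 1% glutamine, 10% FBS and 1% nonessential amino acids. Compounds in DMSO at eight increasing concentrations, quadruplicate, 24 h at 37 °C. Kit reagent added, 1.5 h at 37 °C, absorbance 490 nm. IC50 is the concentration reducing viability to 50% of control.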

Mycobacterium kansasii [9] = test: Antimycobacterial activity against Mycobacterium kansasii 6509/96 clinical isolate after 7 days by micromethod; type: functional; conditions: 6509/96, 168 h; outline: as §1
Mycobacterium kansasii [10] = test: Antimycobacterial activity against Mycobacterium kansasii 6509/96 clinical isolate after 14 days by micromethod; type: functional; conditions: 6509/96, 336 h; outline: as §1
Mycobacterium avium [11] = test: Antimycobacterial activity against isoniazid resistance Mycobacterium avium 330/88 after 21 days by micromethod; type: functional; conditions: 330/88, 504 h; outline: as §1
Mycobacterium kansasii [12] = test: Antimycobacterial activity against Mycobacterium kansasii 6509/96 clinical isolate after 21 days by micromethod; type: functional; conditions: 6509/96, 504 h; outline: as §1

Row | Compound | MIC (Mycobacterium avium [1]) [µM] | MIC [2] [µM] | Selectivity Index [3] | MIC (Mycobacterium kansasii [4]) [µM] | MIC (Mycobacterium kansasii [5]) [µM] | inhibition [6] [%] | MIC (Mycobacterium kansasii [7]) [µM] | MIC [8] [µM] | IC50 (HepG2) [µM] | MIC (Mycobacterium kansasii [9]) [µM] | MIC (Mycobacterium kansasii [10]) [µM] | MIC (Mycobacterium avium [11]) [µM] | MIC (Mycobacterium kansasii [12]) [µM]
1 | COc1cc(Cl)ccc1C(=O)Nc1ccc(Cl)cc1O | 62.5 (≈ 19.5 µg/mL) | 8 (≈ 2.5 µg/mL) | 0.92 | 125 (≈ 39 µg/mL) | 62.5 (≈ 19.5 µg/mL) | 4 | 62.5 (≈ 19.5 µg/mL) | 8 (≈ 2.5 µg/mL) | 7.34 | 16 (≈ 4.99 µg/mL) | 62.5 (≈ 19.5 µg/mL) | 125 (≈ 39 µg/mL) | 62.5 (≈ 19.5 µg/mL)
2 | COc1cc(Cl)ccc1C(=O)Nc1ccc(C(F)(F)F)cc1O | 62.5 (≈ 21.6 µg/mL) | 250 (≈ 86.4 µg/mL) | 0.02 | 250 (≈ 86.4 µg/mL) | 250 (≈ 86.4 µg/mL) | 7 |  | 250 (≈ 86.4 µg/mL) | 3.9 | 250 (≈ 86.4 µg/mL) | 250 (≈ 86.4 µg/mL) | 62.5 (≈ 21.6 µg/mL) | 250 (≈ 86.4 µg/mL)
3 | COc1cc(Cl)ccc1C(=O)Nc1cc(Br)ccc1O | 62.5 (≈ 22.3 µg/mL) | 125 (≈ 44.6 µg/mL) | 0.05 | 62.5 (≈ 22.3 µg/mL) | 62.5 (≈ 22.3 µg/mL) | 0 | 62.5 (≈ 22.3 µg/mL) | 125 (≈ 44.6 µg/mL) | 5.63 | 62.5 (≈ 22.3 µg/mL) | 62.5 (≈ 22.3 µg/mL) | 62.5 (≈ 22.3 µg/mL) | 62.5 (≈ 22.3 µg/mL)
4 | COc1ccc(Cl)cc1C(=O)Nc1cc(Br)ccc1O | 62.5 (≈ 22.3 µg/mL) | 8 (≈ 2.85 µg/mL) | 0.51 | 8 (≈ 2.85 µg/mL) | 8 (≈ 2.85 µg/mL) | 0 | 4 (≈ 1.43 µg/mL) | 8 (≈ 2.85 µg/mL) | 4.09 | 4 (≈ 1.43 µg/mL) | 8 (≈ 2.85 µg/mL) | 62.5 (≈ 22.3 µg/mL) | 8 (≈ 2.85 µg/mL)
5 | COc1cc(Cl)ccc1C(=S)Nc1ccc(C(F)(F)F)cc1O | 62.5 (≈ 22.6 µg/mL) | 32 (≈ 11.6 µg/mL) | 0.1 | 62.5 (≈ 22.6 µg/mL) | 62.5 (≈ 22.6 µg/mL) | 23 |  | 62.5 (≈ 22.6 µg/mL) | 3.14 | 32 (≈ 11.6 µg/mL) | 62.5 (≈ 22.6 µg/mL) | 62.5 (≈ 22.6 µg/mL) | 62.5 (≈ 22.6 µg/mL)
6 | COc1cc(Cl)ccc1-c1nc2cc(Br)ccc2o1 | 250 (≈ 84.6 µg/mL) | 250 (≈ 84.6 µg/mL) |  | 250 (≈ 84.6 µg/mL) | 250 (≈ 84.6 µg/mL) | 0 | 250 (≈ 84.6 µg/mL) | 250 (≈ 84.6 µg/mL) |  | 250 (≈ 84.6 µg/mL) | 250 (≈ 84.6 µg/mL) | 250 (≈ 84.6 µg/mL) | 250 (≈ 84.6 µg/mL)
7 | COc1ccc(Cl)cc1-c1nc2ccc(Br)cc2o1 | 125 (≈ 42.3 µg/mL) | 125 (≈ 42.3 µg/mL) |  | 125 (≈ 42.3 µg/mL) | 125 (≈ 42.3 µg/mL) | 0 | 125 (≈ 42.3 µg/mL) | 125 (≈ 42.3 µg/mL) |  | 125 (≈ 42.3 µg/mL) | 125 (≈ 42.3 µg/mL) | 125 (≈ 42.3 µg/mL) | 125 (≈ 42.3 µg/mL)
8 | COc1ccc(Cl)cc1C(=S)Nc1ccc(C(F)(F)F)cc1O | 32 (≈ 11.6 µg/mL) | 62.5 (≈ 22.6 µg/mL) | 0.06 | 62.5 (≈ 22.6 µg/mL) | 62.5 (≈ 22.6 µg/mL) | 21 |  | 62.5 (≈ 22.6 µg/mL) | 3.69 | 32 (≈ 11.6 µg/mL) | 62.5 (≈ 22.6 µg/mL) | 62.5 (≈ 22.6 µg/mL) | 62.5 (≈ 22.6 µg/mL)
9 | COc1ccc(Cl)cc1-c1nc2cc(Cl)ccc2o1 | 250 (≈ 73.5 µg/mL) | 125 (≈ 36.8 µg/mL) |  | 250 (≈ 73.5 µg/mL) | 250 (≈ 73.5 µg/mL) | 0 | 250 (≈ 73.5 µg/mL) | 125 (≈ 36.8 µg/mL) |  | 250 (≈ 73.5 µg/mL) | 250 (≈ 73.5 µg/mL) | 250 (≈ 73.5 µg/mL) | 250 (≈ 73.5 µg/mL)
10 | COc1ccc(Cl)cc1-c1nc2cc(Br)ccc2o1 | 250 (≈ 84.6 µg/mL) | 250 (≈ 84.6 µg/mL) |  | 250 (≈ 84.6 µg/mL) | 250 (≈ 84.6 µg/mL) | 0 | 250 (≈ 84.6 µg/mL) | 250 (≈ 84.6 µg/mL) |  | 250 (≈ 84.6 µg/mL) | 250 (≈ 84.6 µg/mL) | 250 (≈ 84.6 µg/mL) | 250 (≈ 84.6 µg/mL)
